Calls of active or inactive are those of the source. No cut-off for these calls is given here.
Assays:
CL1-0 [1] = test: Induction of mitotic arrest in human CL1-0 cells assessed as cyclin A expression at 20 to 40 nM after 24 hrs by immunoblotting analysis; format: functional, cell-based
DU-145 = test: Antiproliferative activity against human DU145 cells assessed as reduction in cell viability after 72 hrs by MTS assay; format: functional, cell-based; conditions: DU-145, 72 h
Method in brief: (§1)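 Cells plated at 2000/well, cultured overnight, then exposed to a range of compound concentrations for 72 h. MTS reagent added for 1–4 h at 37 °C and absorbance read at 490 nm. Cultured in RPMI 1640 or DMEM with 10% heat-inactivated FBS under 5% CO2. Data are the mean of three determinations.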

CL1-0 [2] = test: Antiproliferative activity against human CL1-0 cells assessed as reduction in colony formation after 14 days by crystal violet staining based assay; format: functional, cell-based
Method in brief: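 Seeded at 1000 cells/well, cultured overnight, then treated with 12.5–200 nM for 14 days. Colonies fixed in 3.7% paraformaldehyde, stained with 0.04% crystal violet and dissolved in DMSO, then absorbance read at 590 nm. Mean ± SD.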

NCI-H1975 [3] = test: Induction of apoptosis in human NCI-H1975 cells assessed as increase in cytochrome c level in cytosol at 40 to 80 nM after 24 hrs by immunoblotting analysis; format: functional, cell-based
SK-OV-3 = test: Antiproliferative activity against human SKOV3 cells assessed as reduction in cell viability after 72 hrs by MTS assay; format: functional, cell-based; conditions: SK-OV-3, 72 h; method in brief: as §1
NCI-H1975 [4] = test: Induction of morphological changes in human NCI-H1975 cells assessed as disruption of mitotic spindle arrangement at 40 nM after 6 hrs by DAPI staining based DAPI staining based confocal microscopic analysis; format: functional, cell-based
Method in brief: (§2)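 Cells exposed for 6 h, fixed in 3.7% paraformaldehyde, permeabilized with 0.1% Triton X-100. Stained with anti-α-tubulin (1:1000) overnight at 4 °C, FITC secondary 1 h at 37 °C, nuclei counterstained with DAPI. Imaged by confocal laser scanning microscopy.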

NCI-H1975 [5] = test: Cell cycle arrest in human NCI-H1975 cells assessed as increase in cell population at G2/M phase after 24 hrs by propidium iodide-staining based flow cytometry; format: functional
Method in brief: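 Cells treated for 24 h, then trypsinized and fixed overnight in ice-cold 70% ethanol. Stained for 30 min with propidium iodide (10 µg/mL) plus RNase (20 µg/mL), and DNA content measured by flow cytometry. Mean ± SD.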

Tubulin (Homo sapiens) [6] = target: T1, Tubulin (Homo sapiens) (UniProt P68371+Q9H4B7+P0DPH7+P68366+Q13509+Q71U36+P04350+Q3ZCM7+P07437+P68363+Q9BQE3+Q6PEY2+Q13885+Q9BVA1+Q9BUF5); test: Induction of microtubule depolymerization in human NCI-H1975 cells at 40 nM after 6 hrs by DAPI staining based DAPI staining based confocal microscopic analysis; format: cell-based; method in brief: as §2
CL1-0 [7] = test: Induction of morphological changes in human CL1-0 cells assessed as disruption of mitotic spindle arrangement at 20 nM after 6 hrs by DAPI staining based confocal microscopic analysis; format: functional, cell-based; method in brief: as §2
NCI-H1975 [8] = test: Induction of mitotic arrest in human NCI-H1975 cells assessed as increase in phospho-histone H3 expression at 40 to 80 nM after 24 hrs by immunoblotting analysis; format: functional, cell-based
SAS = test: Antiproliferative activity against human SAS cells assessed as reduction in cell viability after 72 hrs by MTS assay; format: functional, cell-based; method in brief: as §1
HCT-116 = test: Antiproliferative activity against human HCT116 cells assessed as reduction in cell viability after 72 hrs by MTS assay; format: functional, cell-based; conditions: HCT-116, 72 h; method in brief: as §1
NCI-H1975 [9] = test: Induction of apoptosis in human NCI-H1975 cells assessed as PARP cleavage at 40 nM by immunoblotting analysis; format: functional, cell-based; conditions: TDE = time-dependent effect
PC-9 = test: Antiproliferative activity against human PC9 cells assessed as reduction in cell viability after 72 hrs by MTS assay; format: functional, cell-based; conditions: PC-9, 72 h; method in brief: as §1
CL1-0 [10] = test: Induction of apoptosis in human CL1-0 cells assessed as PARP cleavage at 20 nM by immunoblotting analysis; format: functional, cell-based; conditions: TDE = time-dependent effect
CL1-0 [11] = test: Induction of apoptosis in human CL1-0 cells assessed as increase in cytochrome c level in cytosol at 20 to 40 nM after 24 hrs by immunoblotting analysis; format: functional, cell-based
Homo sapiens [12] = species: Homo sapiens; test: Induction of apoptosis in human KBtax cells assessed as cleaved caspase-9 at 30 to 60 nM after 24 hrs by immunoblotting analysis; format: functional, cell-based
Homo sapiens [13] = test: Induction of apoptosis in human KBtax cells xenografted in Balb/c mouse at 8 mg/kg, ip administered 3 times per week and measured after 21 days by TUNEL staining based histological analysis; format: functional, organism-based
Method in brief: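 1×10^7 KBtax cells injected subcutaneously into the right flank of 6-week-old BALB/c nude mice (n = 5 per group). Once tumors established, compound in DMSO given ip three times a week for 21 days. Tumor sections stained with H&E and by TUNEL.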

[14] = Toxicity in Balb/c mouse xenografted with human KBtax cells assessed as serum ALT level at 8 mg/kg, ip administered 3 times per week and measured after 21 days (reference value: 32.7 +/- 4.8 IU/L); format: organism-based; conditions: in vivo, 504 h
[15] = Antitumour activity against human KBtax cells xenografted in Balb/c mouse assessed as reduction in tumour size at 8 mg/kg, ip administered 3 times per week and measured after 21 days (reference value: 1109 +/- 128.3 mm3); format: functional
Homo sapiens [16] = species: Homo sapiens; test: Induction of apoptosis in human KBtax cells assessed as PARP cleavage at 30 to 60 nM after 24 hrs by immunoblotting analysis; format: functional, cell-based
NCI-H1975 [17] = test: Antitumour activity against human NCI-H1975 cells xenografted in Balb/c mouse assessed as tumour size at 4 mg/kg, ip administered three times per week and measured on day 21 (reference value: 2153 +/- 126.3 mm3); format: functional
Method in brief: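 H1975 tumours grown in the right flank of 6-week-old BALB/c nude mice. DMSO vehicle or 4 or 8 mg/kg compound in DMSO given ip three times weekly. Tumour volume calculated as 0.5W²L before each dose and compared on day 21.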

NCI-H1975 [18] = test: Induction of apoptosis in human NCI-H1975 cells assessed as increase in cyclin B1 expression at 25 to 50 nM after 24 hrs by immunoblotting analysis; format: functional, cell-based
Tubulin (Homo sapiens) [19] = target: T1, Tubulin (Homo sapiens); test: Inhibition of microtubule polymerization in human KBtax cells at 30 nM after 6 hrs by DAPI staining based scanning confocal microscopic analysis; format: cell-based; method in brief: as §2
[20] = Toxicity in Balb/c mouse xenografted with human KBtax cells assessed as serum BUN level at 8 mg/kg, ip administered 3 times per week and measured after 21 days (reference value: 17.8 +/-1.1 mg/dl); format: organism-based; conditions: in vivo, 504 h
Homo sapiens [21] = species: Homo sapiens; test: Induction of morphological changes in human KBtax cells assessed as disruption of mitotic spindle arrangement at 30 nM after 6 hrs by DAPI staining based confocal microscopic analysis; format: functional, cell-based; method in brief: as §2
[22] = Toxicity in Balb/c mouse xenografted with human KBtax cells assessed as serum AST level at 8 mg/kg, ip administered 3 times per week and measured after 21 days (reference value: 94.2 +/- 12.5 IU/L); format: organism-based; conditions: in vivo, 504 h

CCOC(=O)c1ccc2nc(-c3ccccc3)cc(O)c2c1
Activity (CL1-0 [1]): inactive
IC50 (DU-145): 0.047 µM
Activity (CL1-0 [2]): Active
Activity (NCI-H1975 [3]): Active
IC50 (SK-OV-3): 0.05 µM
Activity (NCI-H1975 [4]): Active
Activity (NCI-H1975 [5]): Dose-dependent effect
Activity (Tubulin (Homo sapiens) [6]): Active
Activity (CL1-0 [7]): Active
Activity (NCI-H1975 [8]): Active
IC50 (SAS): 0.078 µM
IC50 (HCT-116): 0.05 µM
Activity (NCI-H1975 [9]): Tde
IC50 (PC-9): 0.017 µM
Activity (CL1-0 [10]): Tde
Activity (CL1-0 [11]): Active

CCOC(=O)c1ccc2[nH]c(-c3cccc(F)c3)cc(=O)c2c1
Activity (Homo sapiens [12]): Active
Activity (Homo sapiens [13]): Active
Activity [14]: 64 IU/L
Activity [15]: 528.4 mm3
Activity (Homo sapiens [16]): Active
Activity (NCI-H1975 [17]): 1333 mm3
Activity (NCI-H1975 [18]): Active
inhibition (Tubulin (Homo sapiens) [19]): Active
Activity [20]: 18.2 mg/dL
Activity (Homo sapiens [21]): Active
Activity [22]: 120.7 IU/L

Source: ChEMBL document CHEMBL4359883, “4(1H)-quinolone derivatives overcome acquired resistance to anti-microtubule agents by targeting the colchicine site of β-tubulin” (Eur J Med Chem, 2019)
